Activity calls are given as the source filed them. The rule behind the calls is not given here.

Data on 14 molecules can be found in ChEMBL document CHEMBL1154756, “Synthesis of new chalcone derivatives containing acridinyl moiety with potential antimalarial activity” (Eur J Med Chem, 2010).

The subject of test [1] is Plasmodium falciparum. Nature of the test: Antimalarial activity against chloroquine-sensitive Plasmodium falciparum NF54 assessed as inhibition of schizont maturation at 100 ug/ml after 36-40 hrs relative to control. It counts as functional. Also on record: scale not given: the % may be the effect or the level left. The method, boiled down:
(§1)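 NF-54 cultures were kept in RPMI 1640 with 25 mM HEPES, 1% bicarbonate and 0.5% ALBUMAX-II. Wells held 3% haematocrit in medium with 10% FBS, and compound was added from a 5 mg/mL DMSO stock diluted in medium. Duplicates were incubated at 37 °C in CO2 for 36–40 h. Rings, trophozoites and schizonts were counted per 100 parasites on Giemsa smears, giving % maturation inhibition versus untreated control.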

For test [2], the system named is Plasmodium falciparum. Description: Antimalarial activity against chloroquine-sensitive Plasmodium falciparum NF54 assessed as inhibition of schizont maturation at 10 ug/ml after 36-40 hrs relative to control. The test is classed as functional. Also on record: scale not given: the % may be the effect or the level left. In a few lines:
as §1

Test [3] concerns Plasmodium falciparum. Nature of the test: Antimalarial activity against chloroquine-sensitive Plasmodium falciparum NF54 assessed as inhibition of schizont maturation at 2 ug/ml after 36-40 hrs relative to control. The test is classed as functional. Further details: scale not given: the % may be the effect or the level left. In a few lines:
as §1

Test [4] deals with Plasmodium falciparum. Description: Antimalarial activity against chloroquine-sensitive Plasmodium falciparum NF54 assessed as inhibition of schizont maturation at 50 ug/ml after 36-40 hrs relative to control. It counts as functional. Further details: scale not given: the % may be the effect or the level left. The method, boiled down:
as §1

For test [5], the system named is Plasmodium falciparum. Nature of the test: Antimalarial activity against chloroquine-sensitive Plasmodium falciparum NF54 assessed as inhibition of schizont maturation at 0.50 ug/ml after 36-40 hrs relative to control. The test is classed as functional. Further details: scale not given: the % may be the effect or the level left.
The subject of test [6] is Plasmodium falciparum. Description: Antimalarial activity against chloroquine-sensitive Plasmodium falciparum NF54 assessed as inhibition of schizont maturation at 0.25 ug/ml after 36-40 hrs relative to control. The test is classed as functional. Also on record: scale not given: the % may be the effect or the level left.
Test [7] has as its system Plasmodium falciparum. Description: Antimalarial activity against chloroquine-sensitive Plasmodium falciparum NF54 assessed as inhibition of schizont maturation at 0.0625 ug/ml after 36-40 hrs relative to control. Further details: scale not given: the % may be the effect or the level left. The test is classed as functional.
For test [8], the system named is Plasmodium falciparum. Nature of the test: Antimalarial activity against chloroquine-sensitive Plasmodium falciparum NF54 assessed as inhibition of schizont maturation at 0.125 ug/ml after 36-40 hrs relative to control. The test is classed as functional. Also on record: scale not given: the % may be the effect or the level left.
The test system of test [9] is Plasmodium falciparum. Description: Antimalarial activity against chloroquine-sensitive Plasmodium falciparum NF54 assessed as inhibition of schizont maturation at 0.4 ug/ml after 36-40 hrs relative to control. It counts as functional. Also on record: scale not given: the % may be the effect or the level left. The method, boiled down: as §1
For test [10], the system named is Plasmodium yoelii. Nature of the test: Antimalarial activity against chloroquine-resistant Plasmodium yoelii N67 infected in Swiss mice (Mus musculus) assessed as suppression of parasitaemia at 50 mg/kg, intraperitoneal once daily for 4 consecutive days measured after 6 days. It counts as functional, organism-based. Further details: dose 50 mg/kg.
The subject of test [11] is Plasmodium yoelii. Description: Antimalarial activity against chloroquine-resistant Plasmodium yoelii N67 infected in Swiss mice (Mus musculus) assessed as suppression of parasitaemia at 50 mg/kg, intraperitoneal once daily for 4 consecutive days measured after 4 days. The test is classed as functional.
Test [12] concerns Plasmodium yoelii. Nature of the test: Antimalarial activity against chloroquine-resistant Plasmodium yoelii N67 infected in Swiss mice (Mus musculus) assessed as mean survival time at 50 mg/kg, intraperitoneal once daily for 4 consecutive days. The test is classed as functional.
Test [13] relates to Plasmodium falciparum. Nature of the test: Antimalarial activity against chloroquine-sensitive Plasmodium falciparum NF54 assessed as inhibition of schizont maturation. It counts as functional. Also on record: scale not given: the % may be the effect or the level left. In a few lines: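 P. falciparum NF-54 was grown in RPMI 1640 with 25 mM HEPES, 1% sodium bicarbonate and 0.5% ALBUMAX-II. The assay used 3% haematocrit in medium with 10% FBS, with a DMSO stock (5 mg/mL) diluted in medium to five-fold dilutions. Duplicate wells were incubated at 37 °C in CO2 for 36–40 h, then Giemsa smears were read. MIC was the concentration fully blocking maturation to schizonts.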

For test [14], the system named is Plasmodium falciparum. Description: Antimalarial activity against chloroquine-resistant Plasmodium falciparum W2. It counts as functional, organism-based.
Test [15] deals with Plasmodium falciparum. Nature of the test: Antimalarial activity against chloroquine-sensitive Plasmodium falciparum NF54 assessed as inhibition of schizont maturation at 0.08 ug/ml after 36-40 hrs relative to control. It counts as functional. Also on record: scale not given: the % may be the effect or the level left. In a few lines: as §1

Turning to `O=C(/C=C/c1ccccc1)c1ccc(Nc2c3ccccc3nc3ccccc23)cc1`, the Activity in the test on Plasmodium falciparum [1] amounted to 100%; in the test with Plasmodium falciparum [2], 100%; in the test on Plasmodium falciparum [3], 42.8%; with Plasmodium falciparum [4], 100%.
Consider `CCN(CC)CCCC(C)Nc1ccnc2cc(Cl)ccc12` (stereo not given) [CHLOROQUINE], for which the Activity in the test on Plasmodium falciparum [5] was determined as 100%; in the test with Plasmodium falciparum [6], 100%; in the test on Plasmodium falciparum [7], 74.3%; with Plasmodium falciparum [8], 97.1%.
As to `COc1cc(/C=C/C(=O)c2ccc(Nc3c4ccccc4nc4ccccc34)cc2)cc(OC)c1OC`, the Activity stood at 5.7% in the test with Plasmodium falciparum [9]; 100% with Plasmodium falciparum [1]; 100% in the test on Plasmodium falciparum [2]; 57.1% in the test with Plasmodium falciparum [3]; 100% in the test with Plasmodium falciparum [4].
On to `O=C(/C=C/c1ccc(Cl)cc1)c1ccc(Nc2c3ccccc3nc3ccccc23)cc1`, for which the Activity is 100% with Plasmodium falciparum [1], 100% in the test on Plasmodium falciparum [2], 0% with Plasmodium falciparum [3] and 100% in the test on Plasmodium falciparum [4].
On to `O=C(/C=C/C=C/c1ccccc1)c1ccc(Nc2c3ccccc3nc3ccccc23)cc1`, for which the Activity in the test with Plasmodium falciparum [9] turned out to be 0%; in the test with Plasmodium falciparum [1] it was 100%; in the test on Plasmodium falciparum [2], 100%; with Plasmodium falciparum [3] it was 64.3%; with Plasmodium falciparum [4] it was 100%.
For the molecule `O=C(/C=C/c1cccc([N+](=O)[O-])c1)c1ccc(Nc2c3ccccc3nc3ccccc23)cc1`, the Activity in the test on Plasmodium falciparum [1] is 100%; in the test with Plasmodium falciparum [2], 100%; in the test with Plasmodium falciparum [3] it was 0%; in the test on Plasmodium falciparum [4] it was 100%.
As to `COc1ccc(/C=C/C(=O)c2cccc(Nc3c4ccccc4nc4ccccc34)c2)cc1`, the Activity turned out to be 7.1% in the test with Plasmodium falciparum [9]; 100% in the test on Plasmodium falciparum [1]; 100% in the test with Plasmodium falciparum [2]; 6.22% in the test with Plasmodium yoelii [11]; 71.4% in the test on Plasmodium falciparum [3]; 100% in the test on Plasmodium falciparum [4]. The outcome with Plasmodium yoelii [10] was inactive. Besides, the Survival in the test on Plasmodium yoelii [12] came out at 15.2 days.
As for `O=C(/C=C/c1ccccc1)c1cccc(Nc2c3ccccc3nc3ccccc23)c1`, the Activity was found to be 4.3% in the test on Plasmodium falciparum [9]; 100% in the test on Plasmodium falciparum [1]; 100% with Plasmodium falciparum [2]; 97.1% with Plasmodium falciparum [3]; 100% with Plasmodium falciparum [4]. Also, the result in the test on Plasmodium yoelii [10] and in the test with Plasmodium yoelii [11] was inactive. For the same molecule, the Survival in the test on Plasmodium yoelii [12] amounted to 15.5 days.
For the molecule `COc1cc(/C=C/C(=O)c2ccc(O)c(CC=C(C)C)c2O)ccc1O` [CROTAORIXIN], in the test with Plasmodium falciparum [13], the Activity was 100%.
Take `Cc1ccc(/C=C/C(=O)c2ccc(Nc3c4ccccc4nc4ccccc34)cc2)cc1`: the Activity is 100% in the test on Plasmodium falciparum [1], 100% with Plasmodium falciparum [2], 42.8% in the test with Plasmodium falciparum [3] and 100% in the test on Plasmodium falciparum [4].
In the case of `O=C(/C=C/c1ccc(Cl)cc1)c1cccc(Nc2c3ccccc3nc3ccccc23)c1`, the Activity in the test with Plasmodium falciparum [1] turned out to be 100%; in the test with Plasmodium falciparum [2], 100%; in the test on Plasmodium falciparum [3], 0%; in the test on Plasmodium falciparum [4] it was 100%.
In the test on Plasmodium falciparum [14], `CC(C)=CCc1cc(/C=C/C(=O)c2ccc(O)cc2O)ccc1O` [LICOAGROCHALCONE A] gave an IC50 of 10.3 µM.
As to `COc1ccc(/C=C/C(=O)c2ccc(Nc3c4ccccc4nc4ccccc34)cc2)cc1`, the Activity with Plasmodium falciparum [9] turned out to be 71.4%; in the test on Plasmodium falciparum [1], 100%; with Plasmodium falciparum [15], 14.3%; in the test on Plasmodium falciparum [2] it was 100%; in the test with Plasmodium falciparum [3], 85.7%; in the test on Plasmodium falciparum [4], 100%. In addition, the result with Plasmodium yoelii [10] and with Plasmodium yoelii [11] was inactive. The Survival in the test with Plasmodium yoelii [12] was found to be 10.67 days.
As for `Cc1cccc(/C=C/C(=O)c2ccc(Nc3c4ccccc4nc4ccccc34)cc2)c1`, the Activity in the test with Plasmodium falciparum [1] is recorded as 100%; in the test with Plasmodium falciparum [2] it was 100%; in the test with Plasmodium falciparum [3], 0%; with Plasmodium falciparum [4], 100%.

The IC50 is the concentration that inhibits the measured activity by half.
